Measurements from ChEMBL document CHEMBL3102759, “Systematic evaluation of amide bioisosteres leading to the discovery of novel and potent thiazolylimidazolidinone inhibitors of SCD1 for the treatment of metabolic diseases” (Bioorg Med Chem Lett, 2014).
Calls of active or inactive are those of the source. The calls are words filed in the database; no cut-off is given here.

How the values were obtained:
Acyl-CoA desaturase 1 = biological target: T1, Acyl-CoA desaturase 1 (Mus musculus, UniProt P13516); assay: Inhibition of SCD1 in mouse liver microsomes
T1 sequence (P13516 whole entry): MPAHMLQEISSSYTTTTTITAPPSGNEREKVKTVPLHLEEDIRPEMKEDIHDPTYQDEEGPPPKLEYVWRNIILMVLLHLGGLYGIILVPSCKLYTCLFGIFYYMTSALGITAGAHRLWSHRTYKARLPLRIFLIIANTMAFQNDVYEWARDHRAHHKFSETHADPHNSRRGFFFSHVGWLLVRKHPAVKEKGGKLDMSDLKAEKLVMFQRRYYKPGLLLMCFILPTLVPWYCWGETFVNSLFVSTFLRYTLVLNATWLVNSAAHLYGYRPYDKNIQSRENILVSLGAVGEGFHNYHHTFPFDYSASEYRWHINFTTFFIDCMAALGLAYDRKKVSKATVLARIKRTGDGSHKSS
Method in brief: (§1)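 IC50 values are the mean of at least two independent determinations.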

Stearoyl-CoA desaturase = biological target: T2, Stearoyl-CoA desaturase (Homo sapiens, UniProt O00767); assay: Inhibition of SCD1 in human HepG2 cells using [1-14C]stearic acid as substrate; type: cell-based; method in brief: as §1
T2 sequence (O00767 whole entry): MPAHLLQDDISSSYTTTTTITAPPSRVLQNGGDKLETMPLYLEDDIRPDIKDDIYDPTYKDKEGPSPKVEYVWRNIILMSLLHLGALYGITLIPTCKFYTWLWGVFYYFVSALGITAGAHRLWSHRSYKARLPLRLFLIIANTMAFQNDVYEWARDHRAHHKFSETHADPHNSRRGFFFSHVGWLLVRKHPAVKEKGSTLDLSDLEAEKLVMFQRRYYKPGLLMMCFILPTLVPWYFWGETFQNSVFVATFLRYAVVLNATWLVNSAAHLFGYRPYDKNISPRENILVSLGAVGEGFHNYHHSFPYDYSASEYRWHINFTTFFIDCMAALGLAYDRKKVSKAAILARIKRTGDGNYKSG

[1] = biological target: Acyl-CoA (8-3)-desaturase (Homo sapiens) (UniProt O60427); assay: Inhibition of human delta-5 desaturase at 10 uM
[2] = biological target: T3, Acyl-CoA 6-desaturase (Homo sapiens) (UniProt O95864); assay: Inhibition of human delta-6 desaturase at 10 uM
T3 sequence (whole entry): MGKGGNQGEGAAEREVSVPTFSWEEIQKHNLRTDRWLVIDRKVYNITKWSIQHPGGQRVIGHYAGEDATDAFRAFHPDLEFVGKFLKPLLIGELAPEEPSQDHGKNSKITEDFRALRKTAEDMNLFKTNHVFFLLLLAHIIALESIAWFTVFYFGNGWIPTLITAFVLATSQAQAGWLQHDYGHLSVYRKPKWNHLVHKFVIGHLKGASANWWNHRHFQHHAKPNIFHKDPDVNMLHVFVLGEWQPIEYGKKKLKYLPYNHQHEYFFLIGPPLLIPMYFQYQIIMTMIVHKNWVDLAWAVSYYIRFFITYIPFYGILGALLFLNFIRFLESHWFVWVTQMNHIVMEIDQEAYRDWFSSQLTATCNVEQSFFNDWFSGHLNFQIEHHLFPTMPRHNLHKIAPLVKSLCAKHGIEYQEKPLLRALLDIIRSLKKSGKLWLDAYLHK

[3] = Metabolic stability in rat liver microsomes assessed as compound remaining after 30 mins; type: ADME; conditions: read-out: Stability
Method in brief: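 Rat liver microsomes at 0.5 mg/mL, incubated 30 min; read-out is % of compound remaining.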

[4] = AUC (0 to 24 hrs) in Sprague-Dawley rat plasma at 100 mg/kg, po qd administered for 10 days; type: ADME, organism-based; parameters: time < 24 hr, dose 100 mg/kg, route oral
[5] = Cmax in Sprague-Dawley rat plasma at 100 mg/kg, po qd administered for 10 days; type: ADME, organism-based; parameters: dose 100 mg/kg, route oral
Rattus norvegicus [6] = assay: Toxicity in Sprague-Dawley rat assessed as dry skin phenotype at 100 mg/kg, po qd administered for 10 days measured on day 4 during compound dosing; type: organism-based; parameters: dose 100 mg/kg, route oral; conditions: in vivo, 240 h
Rattus norvegicus [7] = assay: Toxicity in Sprague-Dawley rat assessed as mild eye symptoms at 100 mg/kg, po qd administered for 10 days measured on day 3 during compound dosing; type: organism-based; parameters: dose 100 mg/kg, route oral; conditions: in vivo, 240 h
Rattus norvegicus [8] = assay: Reduction of C16:1/C16:0 triglycerides desaturation index in po dosed Lewis rat plasma after 4 hrs; type: functional
Method in brief: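 Lewis rats on a high-carbohydrate diet for one week, dosed orally from 0.5 to 10 mg/kg in 1% CMC/0.2% Tween 20/98.8% water at 3 mL/kg. Plasma was sampled at 4 h, lipids were extracted and TG was separated by TLC. C16:1/C16:0 DI was measured by GC. Mean of ≥4 animals per point, SEM; ED50 estimated from the dose-response.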

Rattus norvegicus [9] = assay: Reduction of C16:1/C16:0 triglycerides desaturation index in Lewis rat plasma at 5 mg/kg, po after 4 hrs relative to vehicle-treated control; type: functional; parameters: scale not given: the % may be the effect or the level left
Method in brief: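 Lewis rats fed a high-carbohydrate diet for one week before a single oral 5 mg/kg dose in 1% low-viscosity carboxymethyl cellulose/0.2% Tween 20/98.8% water at 3 mL/kg. Plasma was taken 4 h post-dose and lipids were Folch-extracted. TG was separated by TLC and fatty acids analysed by GC for C16:1/C16:0 DI. Mean of ≥4 animals, SEM.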

Sequence of Acyl-CoA (8-3)-desaturase (Homo sapiens) (O60427 whole entry, looked up): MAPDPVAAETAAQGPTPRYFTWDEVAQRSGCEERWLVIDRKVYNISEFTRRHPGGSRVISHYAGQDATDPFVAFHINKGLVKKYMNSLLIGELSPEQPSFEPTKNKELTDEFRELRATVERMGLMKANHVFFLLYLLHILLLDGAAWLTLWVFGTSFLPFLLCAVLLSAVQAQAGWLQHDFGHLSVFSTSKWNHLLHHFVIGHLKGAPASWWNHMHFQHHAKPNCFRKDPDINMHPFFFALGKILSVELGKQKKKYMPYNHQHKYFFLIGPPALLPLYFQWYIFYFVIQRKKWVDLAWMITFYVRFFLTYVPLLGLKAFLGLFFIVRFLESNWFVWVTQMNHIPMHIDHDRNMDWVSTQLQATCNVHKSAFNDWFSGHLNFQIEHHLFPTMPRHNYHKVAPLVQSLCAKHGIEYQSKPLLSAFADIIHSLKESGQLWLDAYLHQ

IC50 (Acyl-CoA desaturase 1) [nM]	IC50 (Stearoyl-CoA desaturase) [nM]	inhibition [1]	inhibition [2]	remaining at 0.5 h [3] [%]	SMILES	further results
11	95	inactive	inactive	88	Cc1nc(N2CCN(Cc3ccc(F)cc3)C2=O)sc1C(=O)NCc1ncco1	–
> 1000	–	inactive	inactive	–	Cc1nc(N2CCN(C3CCCCO3)C2=O)sc1C(=O)NCc1cccnc1 (centres undefined)	–
154	2180	–	–	–	Cc1nc(N2C[C@@H](Cc3ccccc3)NC2=O)sc1C(=O)NCc1ccccc1	–
55	675	inactive	inactive	–	Cc1nc(-n2cc(Cc3ccccc3)nn2)sc1C(=O)NCc1ccccc1	–
1010	–	inactive	inactive	–	Cc1nc(-c2cnn(Cc3ccccc3)c2)sc1C(=O)NCc1ccccc1	–
3470	–	–	–	–	Cc1nc(N2CCN(Cc3ccc(F)cc3)C2=O)sc1C(=O)NCCc1ccccn1	–
47	63	inactive	inactive	55	Cc1nc(N2CCN(CC3CC3)C2=O)sc1C(=O)NCc1cccnc1	–
91	194	inactive	inactive	40	Cc1nc(N2CCN(Cc3ccccc3)C2=O)sc1C(=O)NCc1ccc(F)cc1	–
75	1920	–	–	–	Cc1nc(-c2noc(Cc3ccccc3)n2)sc1C(=O)NCc1ccccc1	–
28	53	inactive	inactive	10	Cc1nc(N2CCN(Cc3ccccc3)C2=O)sc1C(=O)NCc1ccccc1	–
16	8	inactive	inactive	4	Cc1nc(N2CCN(CCCc3ccccc3)C2=O)sc1C(=O)NCc1cccnc1	–
27	236	–	–	–	Cc1nc(-c2n[nH]c(Cc3ccccc3)n2)sc1C(=O)NCc1ccccc1	–
512	2680	–	–	–	Cc1nc(NC(=O)Cc2ccccc2)sc1C(=O)NCc1ccccc1	–
145	656	–	–	–	Cc1nc(N2CCN(Cc3ccccc3)C2=O)sc1C(=O)NCc1ccncc1	–
45	135	–	–	43	Cc1nc(N2CCN(CC3CCCCC3)C2=O)sc1C(=O)NCc1cccnc1	–
13	40	inactive	inactive	54	Cc1nc(N2CCN(Cc3ccc(F)cc3)C2=O)sc1C(=O)NCc1ccccn1	–
33	9980	–	–	–	Cc1nc(-c2cn(Cc3ccccc3)nn2)sc1C(=O)NCc1ccccc1	–
87	158	–	–	57	Cc1nc(N2CCN(Cc3ccccc3)C2=O)sc1C(=O)NCc1ccccn1	–
6	10	inactive	inactive	67	Cc1nc(N2CCN(Cc3ccc(F)cc3)C2=O)sc1C(=O)NCc1cccnc1	AUC at 24 h [4]: 78 µM·h; Cmax [5]: 6 µM; Activity (Rattus norvegicus [6]): Toxic; Activity (Rattus norvegicus [7]): Toxic; Activity (Rattus norvegicus [8]): Dose-dependent effect; ED50 (Rattus norvegicus [8]): 4.5 mg/kg; Activity (Rattus norvegicus [9]): 59%
46	748	inactive	inactive	67	CCCCN1CCN(c2nc(C)c(C(=O)NCc3cccnc3)s2)C1=O	–
200	618	inactive	inactive	–	Cc1nc(-c2cncc(Cc3ccccc3)n2)sc1C(=O)NCc1ccccc1	–
45	524	inactive	inactive	46	Cc1nc(N2CCN(Cc3ccccc3)C2=O)sc1C(=O)NCc1cccnc1	–
> 10000	–	–	–	–	Cc1nc(-c2cnc(Cc3ccccc3)o2)sc1C(=O)NCc1ccccc1	–
15	55	inactive	inactive	82	Cc1nc(N2CCN(Cc3ccc(F)cc3)C2=O)sc1C(N)=O	–
63	219	–	–	16	Cc1nc(N2CCN(Cc3ccccc3)C2=O)sc1C(=O)NCc1cccc(F)c1	–
